Measured values reported in article PMC11077555 (Chemical Science, 2024).
Several values for one entry are separate records, joined by “and”; a condition that tells them apart may be missing. Equal values may be shown once.

How the values were obtained:
human recombinant PSMA = human recombinant PSMA (Homo sapiens, UniProt Q04609); assay: Fluorescence polarization; type: binding
human recombinant GCPIII = human recombinant GCPIII (Homo sapiens, UniProt Q9Y3Q0); assay: Fluorescence polarization; type: binding; settings: for Kd: KD,GCPIII; for Kd / affinity against GCPIII (in words): off-DNA FP; for fold selectivity (fold higher dissociation constant towards GCPIII): compared to the original HIT3
HT1080.hPSMA cells = assay: Flow cytometry on HT1080.hPSMA cells; type: cell-based, human; settings: HT1080.hPSMA vs HT1080.wt; fluorescein-labelled compounds 50-250 nM
Method in brief: (§1)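 Fluorescein-conjugated test compounds were incubated with PSMA-positive cells (HT1080.hPSMA, LNCaP), with PSMA-negative HT1080.wt cells as reference. Cell-bound fluorescence was measured by flow cytometry to assess recognition of PSMA in a native cellular environment.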

LNCaP cells = assay: Flow cytometry on LNCaP cells; type: cell-based; settings: HT1080.wt as reference
Method in brief: as §1

PSMA = settings: read-out: IC50,PSMA; cited from earlier work
HT1080.hPSMA tumors = assay: Quantitative in vivo biodistribution in tumor-bearing mice; parameters: species or system BALB/c nude mice; settings: 2 h after i.v., n = 3
[1] = in combination with best standard of care; cited from earlier work

human recombinant PSMA, sequence (Q04609 whole entry): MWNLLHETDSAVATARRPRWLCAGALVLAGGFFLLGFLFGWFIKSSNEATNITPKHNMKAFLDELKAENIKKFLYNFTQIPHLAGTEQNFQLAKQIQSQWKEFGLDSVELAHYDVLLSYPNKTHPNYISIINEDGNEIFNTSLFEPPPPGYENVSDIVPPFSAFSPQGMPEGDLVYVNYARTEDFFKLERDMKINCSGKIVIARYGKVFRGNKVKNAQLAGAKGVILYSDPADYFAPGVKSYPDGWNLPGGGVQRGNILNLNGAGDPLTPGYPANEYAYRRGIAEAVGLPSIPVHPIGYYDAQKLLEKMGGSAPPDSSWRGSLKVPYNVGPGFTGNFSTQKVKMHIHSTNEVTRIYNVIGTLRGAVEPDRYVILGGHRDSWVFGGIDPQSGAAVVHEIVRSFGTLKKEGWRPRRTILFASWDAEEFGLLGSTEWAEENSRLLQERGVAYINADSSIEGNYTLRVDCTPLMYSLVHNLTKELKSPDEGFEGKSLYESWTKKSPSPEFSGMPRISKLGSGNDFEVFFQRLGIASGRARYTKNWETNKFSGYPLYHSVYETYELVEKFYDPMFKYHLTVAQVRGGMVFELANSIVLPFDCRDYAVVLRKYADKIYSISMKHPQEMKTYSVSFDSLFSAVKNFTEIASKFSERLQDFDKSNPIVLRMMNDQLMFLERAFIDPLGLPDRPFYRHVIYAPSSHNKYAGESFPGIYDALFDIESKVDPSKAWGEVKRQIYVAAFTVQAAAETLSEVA
human recombinant GCPIII, sequence (Q9Y3Q0 whole entry): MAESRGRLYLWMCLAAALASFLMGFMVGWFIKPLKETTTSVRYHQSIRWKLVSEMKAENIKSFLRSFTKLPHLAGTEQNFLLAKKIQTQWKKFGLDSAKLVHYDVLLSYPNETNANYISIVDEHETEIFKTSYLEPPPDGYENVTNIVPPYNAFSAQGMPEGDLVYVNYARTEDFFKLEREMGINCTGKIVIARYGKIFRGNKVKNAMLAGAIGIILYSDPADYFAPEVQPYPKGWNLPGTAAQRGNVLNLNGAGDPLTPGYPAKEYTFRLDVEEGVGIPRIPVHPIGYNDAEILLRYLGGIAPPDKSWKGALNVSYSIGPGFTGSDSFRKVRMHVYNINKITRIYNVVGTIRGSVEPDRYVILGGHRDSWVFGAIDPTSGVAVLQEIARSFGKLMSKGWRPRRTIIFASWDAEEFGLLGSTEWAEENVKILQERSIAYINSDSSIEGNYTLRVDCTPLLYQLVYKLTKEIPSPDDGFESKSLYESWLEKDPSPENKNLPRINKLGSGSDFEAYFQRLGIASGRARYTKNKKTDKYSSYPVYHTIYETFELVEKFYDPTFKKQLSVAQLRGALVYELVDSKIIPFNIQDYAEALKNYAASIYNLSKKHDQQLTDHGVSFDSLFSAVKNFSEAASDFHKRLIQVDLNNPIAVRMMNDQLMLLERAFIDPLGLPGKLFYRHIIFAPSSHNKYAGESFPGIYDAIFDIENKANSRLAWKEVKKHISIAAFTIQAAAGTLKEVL

Question: Which Kd (human recombinant PSMA) does the source give for `N#Cc1cccc(C[C@H](NC(=O)c2nn(-c3ccccc3)c(=O)[nH]c2=O)C(=O)N[C@@H](Cc2ccc(CP(=O)(O)O)cc2)C(=O)N[C@@H](CCCCNC(=S)Nc2ccc3c(c2)C(=O)OC32c3ccc(O)cc3Oc3cc(O)ccc32)C(=O)O)c1` [Compound 1] here?
Answer: Its Kd is 260 ± 5 nM.

Question: What about the Kd (human recombinant GCPIII) of the same compound?
Answer: The Kd was 600 ± 3 nM.

Question: Which “affinity against GCPIII (in words)” value (human recombinant GCPIII) does the source give for `O=C(O)CNC(=O)c1cc(CNC(=O)c2ccc(CNC(=O)[C@H]3C[C@H](NC(=O)CCNS(=O)(=O)c4ccc5ccccc5c4)CN3C(=O)c3nn(-c4ccccc4)c(=O)[nH]c3=O)cc2)cc(OCC(=O)N[C@@H](CCCCNC(=S)Nc2ccc3c(c2)C(=O)OC32c3ccc(O)cc3Oc3cc(O)ccc32)C(=O)O)c1` [Compound 5] here?
Answer: The value was “no measurable affinity was detected”.

Question: With `O=C(CCNS(=O)(=O)c1ccc2ccccc2c1)N[C@H]1C[C@H](C(=O)N[C@@H](CCCCNC(=S)Nc2ccc3c(c2)C(=O)OC32c3ccc(O)cc3Oc3cc(O)ccc32)C(=O)O)N(C(=O)c2nn(-c3ccccc3)c(=O)[nH]c2=O)C1` [Compound 6] as the compound, how does the “affinity against GCPIII (in words)” value (human recombinant GCPIII) read?
Answer: The value was “no measurable affinity was detected”.

Question: With `O=C(O)CNC(=O)c1cc(CNC(=O)c2ccc(CNC(=O)[C@H]3C[C@H](NC(=O)CCNS(=O)(=O)c4ccc5ccccc5c4)CN3C(=O)c3nn(-c4ccccc4)c(=O)[nH]c3=O)cc2)cc(OCC(=O)NCCOCCOCCNC(=S)Nc2ccc3c(c2)C(=O)OC32c3ccc(O)cc3Oc3cc(O)ccc32)c1` [Compound 7] as the compound, how does the “affinity against GCPIII (in words)” value (human recombinant GCPIII) read?
Answer: The value was “no measurable affinity was detected”.

Question: Which Kd (human recombinant PSMA) does the source give for `O=C(CCNS(=O)(=O)c1ccc2ccccc2c1)N[C@H]1C[C@H](C(=O)NCCOCCOCCNC(=S)Nc2ccc3c(c2)C(=O)OC32c3ccc(O)cc3Oc3cc(O)ccc32)N(C(=O)c2nn(-c3ccccc3)c(=O)[nH]c2=O)C1` [Compound 8, (2R,4S) -N-(2-(2-(2-(3-(3',6'-dihydroxy-3-oxo-3H-spiro[isobenzofuran-1,9'-xanthen]-5-yl)thioureido)ethoxy)ethoxy)ethyl)-1-(3,5-dioxo-2-phenyl-2,3,4,5-tetrahydro-1,2,4-triazine-6-carbonyl)-4-(3-(naphthalene-2-sulfonamido)propanamido)pyrrolidine-2-carboxamide] here?
Answer: The Kd was > 10000 nM.

Question: What about the “affinity against GCPIII (in words)” value (human recombinant GCPIII) of the same compound?
Answer: The value was “no measurable affinity was detected”.

Question: What does the source list for `C#CC[C@H](NC(=O)[C@@H]1C[C@@H](C2CCCCC2)CN1C(=O)CSC1CCN(C(=O)CC[C@H](NC(=O)N[C@@H](CCC(=O)O)C(=O)O)C(=O)O)CC1)C(=O)NCCOCCOCCNC(=S)Nc1ccc2c(c1)C(=O)OC21c2ccc(O)cc2Oc2cc(O)ccc21` [Compound 9]?
Answer: Kd (human recombinant PSMA): 0.9 ± 0.5 nM; fold selectivity (fold higher dissociation constant towards GCPIII) (human recombinant GCPIII): ~40 fold

Question: Which results are given for `C#CC[C@@H](NC(=O)[C@@H]1C[C@@H](C2CCCCC2)CN1C(=O)CSC1CCN(C(=O)CC[C@H](NC(=O)N[C@@H](CCC(=O)O)C(=O)O)C(=O)O)CC1)C(=O)NCCOCCOCCNC(=S)Nc1ccc2c(c1)C(=O)OC21c2ccc(O)cc2Oc2cc(O)ccc21` [Compound 10]?
Answer: Kd (human recombinant PSMA): 1.3 ± 0.7 nM; fold selectivity (fold higher dissociation constant towards GCPIII) (human recombinant GCPIII): ~40 fold

Question: With `O=C(O)CC[C@H](NC(=O)N[C@@H](CCC(=O)NCCOCCOCCNC(=S)Nc1ccc2c(c1)C(=O)OC21c2ccc(O)cc2Oc2cc(O)ccc21)C(=O)O)C(=O)O` [Compound 12] as the compound, how does the “binding to PSMA on cells, fluorescence shift by flow cytometry” value (HT1080.hPSMA cells) read?
Answer: The value was “avidly bound to PSMA”.

Question: And the “binding to PSMA on cells, fluorescence shift by flow cytometry” value (LNCaP cells)?
Answer: Its value is “avidly bound to PSMA”.

Question: With `O=C(CCNS(=O)(=O)c1ccc2ccccc2c1)N[C@H]1C[C@H](C(=O)O)N(C(=O)c2nn(-c3ccccc3)c(=O)[nH]c2=O)C1` [HIT2] as the compound, how does the “binding to PSMA on cells, fluorescence shift by flow cytometry” value (HT1080.hPSMA cells) read?
Answer: The value was “not able to interact with PSMA on tumor cells”.

Question: For `O=C(O)CC[C@H](NC(=O)N[C@@H](CCC(=O)O)C(=O)O)C(=O)O` [HIT3, (2S,2′S)-2,2′-(carbonyldiimino)dipentanedioic acid, reference compound], which Kd (human recombinant PSMA) is on record?
Answer: The Kd was 1 nM.

Question: What about the Kd (human recombinant GCPIII) of the same compound?
Answer: Its Kd is 1.2 nM and 1 nM.

Question: What about the IC50 (PSMA) of the same compound?
Answer: Its IC50 is 47 nM.

Question: Which “Tumor (HT1080.hPSMA) uptake” value (HT1080.hPSMA tumors; 18: 1 nmol/mouse, Pluvicto 0.5 nmol/mouse, 1 MBq) does the source give for `O=C([O-])CN1CCN(CC(=O)[O-])CCN(CC(=O)NCC2CCC(C(=O)N[C@@H](Cc3ccc4ccccc4c3)C(=O)NCCCC[C@H](NC(=O)N[C@@H](CCC(=O)O)C(=O)O)C(=O)O)CC2)CCN(CC(=O)[O-])CC1.[177Lu+3]` (stereo partly shown) [Pluvicto™] here?
Answer: The value was 32.4 %ID/g.

Question: What about the Kidney uptake (HT1080.hPSMA tumors) of the same compound?
Answer: The Kidney uptake was 2.16 %ID/g.

Question: What about the “Tumor-to-organ ratio, Blood (T : B)” value (HT1080.hPSMA tumors) of the same compound?
Answer: Its value is 2079.

Question: And the overall response rate [1]?
Answer: The overall response rate was 30%.

Question: And the overall survival [1]?
Answer: Its overall survival is 15.3 months.
